Published values of several laboratories.
Compare with care: the assays were run in different laboratories. ≈ marks a conversion by molar mass, not a printed value.
Organism: Staphylococcus aureus

`COC(=O)c1cc(-c2cccc(NC(=O)Nc3ccccc3F)c2)on1` has an MIC of over 64 µg/mL (microbial growth, broth dilution; ATCC29213).
For `COc1ccccc1Nc1cccc2nccnc12`, the EC50 was 20 µM (microbial growth; RN4220).
The MIC of `COC(=O)c1cc(-c2cccc(NC(=O)Nc3cccc(Cl)c3)c2)on1` is reported as over 64 µg/mL (microbial growth, broth dilution; ATCC29213).
`CCOc1ccc(-c2nc3ccccc3n2Cc2ccccc2)cc1` gave an MIC of 64 µg/mL (≈ 195 µM) (microbial growth, broth dilution; ATCC43300 MRSA; drug-resistant strain).
The MFC of `CC(=O)Oc1cccc2c1[nH]c1c(C3=C[C@@]4(OC(C)=O)CC/C=C\CCCCN5CC[C@@H]3[C@]3(C[C@@H]6/C=C\CCCCN6[C@H]34)C5)nccc12` is reported as over 20 µg/mL (microbial killing; MRSA; drug-resistant strain).
For `COC(=O)c1cc(-c2cccc(NC(=S)Nc3ccc(F)cc3F)c2)on1`, the MIC was over 64 µg/mL (microbial growth, broth dilution; ATCC29213).
For `Cc1c(NN=C(C#N)C2=NC(=O)CS2)c(=O)n(-c2ccccc2)n1C`, the MBC was 1 µg/mL (microbial killing, broth dilution).
`CCOC(=O)C1=C(C)N2NC(c3ccccc3O)N(C(Cc3c[nH]c4ccccc34)C(=O)O)C2=NC1c1ccc(Cl)cc1` (stereo not drawn) has an MBC of 100 µg/mL (microbial killing; drug-resistant strain).
With `CCOc1ccc(-c2nc3ccccc3[nH]2)cc1` the MIC was 512 µg/mL (≈ 2150 µM) (microbial growth, broth dilution; ATCC43300 MRSA; drug-resistant strain).
`CC1(C)CC[C@]2(C(=O)O)CC[C@]3(C)C(=CC[C@@H]4[C@@]5(C)CC[C@H](O)C(C)(C)[C@@H]5CC[C@]43C)[C@@H]2C1` has an MIC of 256 µg/mL (≈ 561 µM) (microbial growth; USA400).
`CN[C@H](CC(C)C)C(=O)N[C@H]1C(=O)N[C@@H](CC(N)=O)C(=O)N[C@H]2C(=O)N[C@H]3C(=O)N[C@H](C(=O)N[C@H](C(=O)O)c4cc(O)cc(O)c4-c4cc3ccc4O)[C@H](O)c3ccc(c(Cl)c3)Oc3cc2cc(c3O[C@@H]2O[C@H](CO)[C@@H](O)[C@H](O)[C@H]2O[C@H]2C[C@](C)(N)[C@H](O)[C@H](C)O2)Oc2ccc(cc2Cl)[C@H]1O` has an MBC of 2 µM (microbial killing, broth dilution; ATCC6538).
`COC(=O)c1cc(-c2cccc(NC(=S)Nc3ccccc3)c2)on1` has an MIC of over 64 µg/mL (microbial growth, broth dilution; ATCC29213).
`O=C(O)c1cn(C2CC2)c2cc(N3CCNCC3)c(F)cc2c1=O` has an MBC of 0.019 µg/mL (microbial killing).
`Cc1ccc2nc(-c3ccc([N+](=O)[O-])cc3)n(Cc3ccc(Cl)cc3)c2c1` has an MIC of 8 µg/mL (≈ 21.2 µM) (microbial growth, broth dilution; ATCC43300 MRSA; drug-resistant strain).
With `COC(=O)c1cc(-c2cccc(NC(=O)Nc3cccc(F)c3)c2)on1` the MIC was over 64 µg/mL (microbial growth, broth dilution; ATCC29213).
With `Fc1cccc(Cl)c1-c1nc2ccccc2[nH]1` the MIC was 128 µg/mL (≈ 519 µM) (microbial growth, broth dilution; ATCC43300 MRSA; drug-resistant strain).
For `O=C(Sc1cccccc1=O)c1ccccc1`, the MIC80 was 13.2 µM (≈ 3.2 µg/mL) (microbial growth, broth dilution; ATCC29213).
For `C=CCn1c(-c2ccc(Cl)cc2)nc2ccccc21`, the MIC was 128 µg/mL (≈ 476 µM) (microbial growth, broth dilution; ATCC43300 MRSA; drug-resistant strain).
For `COC(=O)c1cc(-c2cccc(NC(=S)Nc3ccc(C)cc3)c2)on1`, the MIC was over 64 µg/mL (microbial growth, broth dilution; ATCC29213).
The MIC of `Cc1ccc2nc(-c3ccco3)n(Cc3ccccc3)c2c1` is reported as 128 µg/mL (≈ 444 µM) (microbial growth, broth dilution; ATCC43300 MRSA; drug-resistant strain).
With `O=C(O)c1cn(C2CC2)c2cc(N3CCNCC3)c(F)cc2c1=O` the inhibition zone was 25 mm (microbial growth; SG511; 5 µg/mL, 20 h).
